Results pooled from the literature.
Compare with care: the assays were run in different laboratories.
Target: Cyclin-dependent kinase-like 1 (CDKL1, Homo sapiens, UniProt Q00532)

SMILES	assay	conditions	remaining binding
C[C@H](c1ccnc(Nc2nc3ccc(-c4cc(N(C)C)ncn4)cc3[nH]2)c1)N1CCN(C(=O)CC(F)(F)F)CC1	binding, competition with immobilised ligand	0.1 µM	100%
O=C(c1ccc(Nc2ncc(Cl)c(-c3ccc(Cl)s3)n2)cc1)N1CCC(N2CCCC2)CC1	binding, competition with immobilised ligand	1 µM	32%
C[C@@H](c1cccc(C#N)c1)n1cc(Cl)cc(C(N)=O)c1=N	binding, competition with immobilised ligand	1 µM	100%
CN(C)c1nccc(-c2cnn3ncccc23)n1	binding	1 µM	89%
c1cncc(-c2cccc(Nc3nccc(NC4CCCCC4)n3)c2)c1	binding, competition with immobilised ligand	10 µM	70%
c1cnn2ncc(-c3ccnc(N4CCC45COC5)n3)c2c1	binding	1 µM	59%
CNCc1ccccc1-c1csc([C@@H](C)Nc2nc(C)nc3cc(OC)c(OC)cc23)c1	cell-free assay, competition with immobilised ligand	1 µM	93%
O=C(c1ccc(Nc2nccc(-c3cc4ccccc4s3)n2)cc1)N1CCC(N2CCCC2)CC1	binding, competition with immobilised ligand	1 µM	71%
N[C@H]1CCN(c2nccc(-c3cnn4ncccc34)n2)C1	binding	1 µM	80%
C=CC(=O)N1CCC(C(=O)NCC(=O)N2CCN(c3nc(-c4cnc(N)nc4C(F)F)nc(N4CCOCC4)n3)CC2)CC1	binding, competition with immobilised ligand	1 µM	90%
O=C(NCC1CCOCC1)c1n[nH]cc1NC(=O)c1c(F)cccc1F	binding, competition with immobilised ligand	1 µM	77%
N#Cc1ccc(Nc2ccc3[nH]c(=O)[nH]c3c2)c(Cl)c1	binding, competition with immobilised ligand	1 µM	84%
COc1cnc(Nc2cccc(S(N)(=O)=O)c2)nc1N1CCN(c2ccccc2)CC1	binding, competition with immobilised ligand	1 µM	86%
Cc1nc(N2CC[C@@H](O)C2)ncc1-c1cc(C(F)(F)F)cc2[nH]ncc12	binding, competition with immobilised ligand	1 µM	77%
Cc1cnc(Nc2ccc(C(=O)N3CCC(N4CCCC4)CC3)cc2)nc1-c1cc2ccccc2s1	binding, competition with immobilised ligand	1 µM	50%
CN(C)c1ncc(F)c(-c2cnn3ncccc23)n1	binding	1 µM	100%
COc1ncc2cc3ccccc3nc2c1C#N	binding, competition with immobilised ligand	5 µM	100%
C[C@H]1CCN(c2nccc(-c3cnn4ncccc34)n2)C1	binding	1 µM	62%
CNC(=O)Nc1ccc2c(c1)CC[C@@]21OC(=O)N(CC(=O)N(Cc2ccc(F)cc2)[C@@H](C)C(F)(F)F)C1=O	binding, competition with immobilised ligand	1 µM	86%
CN(C)c1nccc(-c2cnc3ncccn23)n1	binding	1 µM	100%
FC(F)(F)Oc1cccc(-c2cnc3ccc(-c4ccncc4)nn23)c1	cell-free assay, competition with immobilised ligand	5 µM	68%
